Source: ChEMBL document CHEMBL4732114, “Design and structural optimization of novel 2H-benzo[h]chromene derivatives that target AcrB and reverse bacterial multidrug resistance” (Eur J Med Chem, 2021)
Converted amounts (≈) assume the structure as drawn.

Experiments:
[1] = Toxicity in multidrug-resistant Escherichia coli BW25113 harboring AcrB deletion mutant assessed as growth inhibition by two-fold broth dilution method
[2] = Toxicity in multidrug-resistant Escherichia coli BW25113 assessed as growth inhibition by two-fold broth dilution method
[3] = system: Escherichia coli; experiment: Antibacterial activity against multidrug-resistant Escherichia coli BW25113 harboring AcrB deletion mutant by two-fold broth dilution method; assay type: functional
In short: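 Two-fold broth dilution MIC against an isogenic BW25113 strain with AcrB deleted, run alongside the AcrB-expressing parent. The test was done to define sub-inhibitory levels for later checkerboard work.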

[4] = molecular target: T1, Multidrug efflux pump subunit AcrB (Escherichia coli (strain K12)) (UniProt P31224); experiment: Inhibition of AcrB in multidrug-resistant Escherichia coli BW25113 assessed as potentiation of erythromycin-induced antibacterial activity by measuring erythromycin MIC at 64 ug/ml by checkerboard titration method (reference value: 64 ug/ml); details: dose 64.0 µg/ml
T1 sequence (whole entry): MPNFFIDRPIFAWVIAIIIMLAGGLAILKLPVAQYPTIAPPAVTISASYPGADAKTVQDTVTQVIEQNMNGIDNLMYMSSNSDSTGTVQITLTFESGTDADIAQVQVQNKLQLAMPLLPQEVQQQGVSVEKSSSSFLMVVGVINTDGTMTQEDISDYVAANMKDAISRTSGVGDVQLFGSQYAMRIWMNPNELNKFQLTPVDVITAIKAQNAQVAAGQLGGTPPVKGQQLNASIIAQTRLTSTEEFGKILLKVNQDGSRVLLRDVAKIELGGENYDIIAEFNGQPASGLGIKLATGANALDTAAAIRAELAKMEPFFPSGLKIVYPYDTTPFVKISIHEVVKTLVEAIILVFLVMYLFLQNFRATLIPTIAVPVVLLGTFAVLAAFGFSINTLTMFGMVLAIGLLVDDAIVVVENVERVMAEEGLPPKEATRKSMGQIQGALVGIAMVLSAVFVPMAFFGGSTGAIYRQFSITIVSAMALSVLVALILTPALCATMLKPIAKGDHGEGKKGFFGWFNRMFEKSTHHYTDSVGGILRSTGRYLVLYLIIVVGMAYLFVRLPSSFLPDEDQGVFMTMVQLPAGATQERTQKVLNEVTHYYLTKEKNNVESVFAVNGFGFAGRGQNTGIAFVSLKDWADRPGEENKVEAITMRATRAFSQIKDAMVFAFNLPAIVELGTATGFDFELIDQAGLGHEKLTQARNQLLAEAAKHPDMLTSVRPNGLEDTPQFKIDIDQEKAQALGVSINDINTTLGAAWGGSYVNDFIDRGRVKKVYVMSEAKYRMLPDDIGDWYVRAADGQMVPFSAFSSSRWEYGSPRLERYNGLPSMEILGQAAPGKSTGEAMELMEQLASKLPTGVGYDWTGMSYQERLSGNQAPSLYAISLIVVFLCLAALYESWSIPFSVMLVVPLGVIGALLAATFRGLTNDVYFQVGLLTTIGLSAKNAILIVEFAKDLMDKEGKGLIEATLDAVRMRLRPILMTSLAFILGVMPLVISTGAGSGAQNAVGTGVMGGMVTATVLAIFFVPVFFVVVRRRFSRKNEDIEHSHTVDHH

[5] = molecular target: T1, Multidrug efflux pump subunit AcrB (Escherichia coli (strain K12)); experiment: Inhibition of AcrB in multidrug-resistant Escherichia coli BW25113 assessed as potentiation of tetraphenylphosphonium-induced antibacterial activity by measuring tetraphenylphosphonium MIC at 64 ug/ml by checkerboard titration method (reference value: 1024 ug/ml); details: dose 64.0 µg/ml
[6] = molecular target: T1, Multidrug efflux pump subunit AcrB (Escherichia coli (strain K12)); experiment: Inhibition of AcrB in multidrug-resistant Escherichia coli BW25113 assessed as potentiation of tetraphenylphosphonium-induced antibacterial activity by measuring tetraphenylphosphonium MIC at 128 ug/ml by checkerboard titration method (reference value: 1024 ug/ml); details: dose 128.0 µg/ml
[7] = molecular target: T1, Multidrug efflux pump subunit AcrB (Escherichia coli (strain K12)); experiment: Inhibition of AcrB in multidrug-resistant Escherichia coli BW25113 assessed as potentiation of erythromycin-induced antibacterial activity by measuring erythromycin MIC at 32 ug/ml by checkerboard titration method (reference value: 64 ug/ml); details: dose 32.0 µg/ml
[8] = molecular target: T1, Multidrug efflux pump subunit AcrB (Escherichia coli (strain K12)); experiment: Inhibition of AcrB in multidrug-resistant Escherichia coli BW25113 assessed as potentiation of erythromycin-induced antibacterial activity by measuring erythromycin MIC at 256 ug/ml by checkerboard titration method (reference value: 64 ug/ml); details: dose 256.0 µg/ml
[9] = molecular target: T1, Multidrug efflux pump subunit AcrB (Escherichia coli (strain K12)); details: Escherichia coli BW25113; dose 64.0 µg/ml
[10] = molecular target: T1, Multidrug efflux pump subunit AcrB (Escherichia coli (strain K12)); experiment: Inhibition of AcrB in multidrug-resistant Escherichia coli BW25113 assessed as potentiation of levofloxacin-induced antibacterial activity by measuring levofloxacin MIC at 16 ug/ml by checkerboard titration method (reference value: 0.06 ug/ml); details: dose 16.0 µg/ml
[11] = molecular target: T1, Multidrug efflux pump subunit AcrB (Escherichia coli (strain K12)); experiment: Inhibition of AcrB in multidrug-resistant Escherichia coli BW25113 assessed as potentiation of tetraphenylphosphonium-induced antibacterial activity by measuring tetraphenylphosphonium MIC at 16 ug/ml by checkerboard titration method (reference value: 1024 ug/ml); details: dose 16.0 µg/ml
[12] = molecular target: T1, Multidrug efflux pump subunit AcrB (Escherichia coli (strain K12)); details: Escherichia coli BW25113; dose 16.0 µg/ml
[13] = molecular target: T1, Multidrug efflux pump subunit AcrB (Escherichia coli (strain K12)); experiment: Inhibition of AcrB in multidrug-resistant Escherichia coli BW25113 assessed as potentiation of chloramphenicol-induced antibacterial activity by measuring chloramphenicol MIC at 256 ug/ml by checkerboard titration method (reference value: 8 ug/ml); details: dose 256.0 µg/ml
[14] = molecular target: T1, Multidrug efflux pump subunit AcrB (Escherichia coli (strain K12)); experiment: Inhibition of AcrB in multidrug-resistant Escherichia coli BW25113 assessed as potentiation of levofloxacin-induced antibacterial activity by measuring levofloxacin MIC at 128 ug/ml by checkerboard titration method (reference value: 0.06 ug/ml); details: dose 128.0 µg/ml
[15] = molecular target: T1, Multidrug efflux pump subunit AcrB (Escherichia coli (strain K12)); details: Escherichia coli BW25113; dose 256.0 µg/ml
[16] = molecular target: T1, Multidrug efflux pump subunit AcrB (Escherichia coli (strain K12)); experiment: Inhibition of AcrB in multidrug-resistant Escherichia coli BW25113 assessed as potentiation of chloramphenicol-induced antibacterial activity by measuring chloramphenicol MIC at 32 ug/ml by checkerboard titration method (reference value: 8 ug/ml); details: dose 32.0 µg/ml
[17] = molecular target: T1, Multidrug efflux pump subunit AcrB (Escherichia coli (strain K12)); experiment: Inhibition of AcrB in multidrug-resistant Escherichia coli BW25113 assessed as potentiation of chloramphenicol-induced antibacterial activity by measuring chloramphenicol MIC at 16 ug/ml by checkerboard titration method (reference value: 8 ug/ml); details: dose 16.0 µg/ml
[18] = molecular target: T1, Multidrug efflux pump subunit AcrB (Escherichia coli (strain K12)); experiment: Inhibition of AcrB in multidrug-resistant Escherichia coli BW25113 assessed as potentiation of levofloxacin-induced antibacterial activity by measuring levofloxacin MIC at 256 ug/ml by checkerboard titration method (reference value: 0.06 ug/ml); details: dose 256.0 µg/ml
[19] = molecular target: T1, Multidrug efflux pump subunit AcrB (Escherichia coli (strain K12)); experiment: Inhibition of AcrB in multidrug-resistant Escherichia coli BW25113 assessed as potentiation of erythromycin-induced antibacterial activity by measuring erythromycin MIC at 16 ug/ml by checkerboard titration method (reference value: 64 ug/ml); details: dose 16.0 µg/ml
[20] = molecular target: T1, Multidrug efflux pump subunit AcrB (Escherichia coli (strain K12)); experiment: Inhibition of AcrB in multidrug-resistant Escherichia coli BW25113 assessed as potentiation of erythromycin-induced antibacterial activity by measuring erythromycin MIC at 128 ug/ml by checkerboard titration method (reference value: 64 ug/ml); details: dose 128.0 µg/ml
[21] = molecular target: T1, Multidrug efflux pump subunit AcrB (Escherichia coli (strain K12)); experiment: Inhibition of AcrB in multidrug-resistant Escherichia coli BW25113 assessed as potentiation of levofloxacin-induced antibacterial activity by measuring levofloxacin MIC at 64 ug/ml by checkerboard titration method (reference value: 0.06 ug/ml); details: dose 64.0 µg/ml
[22] = molecular target: T1, Multidrug efflux pump subunit AcrB (Escherichia coli (strain K12)); details: Escherichia coli BW25113; dose 128.0 µg/ml
[23] = molecular target: T1, Multidrug efflux pump subunit AcrB (Escherichia coli (strain K12)); experiment: Inhibition of AcrB in multidrug-resistant Escherichia coli BW25113 assessed as potentiation of tetraphenylphosphonium-induced antibacterial activity by measuring tetraphenylphosphonium MIC at 32 ug/ml by checkerboard titration method (reference value: 1024 ug/ml); details: dose 32.0 µg/ml
[24] = molecular target: T1, Multidrug efflux pump subunit AcrB (Escherichia coli (strain K12)); details: Escherichia coli BW25113; dose 32.0 µg/ml
[25] = molecular target: T1, Multidrug efflux pump subunit AcrB (Escherichia coli (strain K12)); experiment: Inhibition of AcrB in multidrug-resistant Escherichia coli BW25113 assessed as potentiation of chloramphenicol-induced antibacterial activity by measuring chloramphenicol MIC at 128 ug/ml by checkerboard titration method (reference value: 8 ug/ml); details: dose 128.0 µg/ml
[26] = molecular target: T1, Multidrug efflux pump subunit AcrB (Escherichia coli (strain K12)); experiment: Inhibition of AcrB in multidrug-resistant Escherichia coli BW25113 assessed as potentiation of levofloxacin-induced antibacterial activity by measuring levofloxacin MIC at 32 ug/ml by checkerboard titration method (reference value: 0.06 ug/ml); details: dose 32.0 µg/ml
[27] = molecular target: T1, Multidrug efflux pump subunit AcrB (Escherichia coli (strain K12)); experiment: Inhibition of AcrB in multidrug-resistant Escherichia coli BW25113 assessed as potentiation of tetraphenylphosphonium-induced antibacterial activity by measuring tetraphenylphosphonium MIC at 256 ug/ml by checkerboard titration method (reference value: 1024 ug/ml); details: dose 256.0 µg/ml
[28] = molecular target: T1, Multidrug efflux pump subunit AcrB (Escherichia coli (strain K12)); experiment: Inhibition of AcrB in multidrug-resistant Escherichia coli BW25113 assessed as potentiation of chloramphenicol-induced antibacterial activity by measuring chloramphenicol MIC at 64 ug/ml by checkerboard titration method (reference value: 8 ug/ml); details: dose 64.0 µg/ml

CC1CN(C(=O)c2cc3c(OCc4ccc([N+](=O)[O-])cc4)cccc3c3c2CCC(C)(C)O3)CC(C)O1 (centres undefined)
MIC [1]: > 128 µg/mL
MIC [2]: > 512 µg/mL

CC[C@H]1OC(=O)[C@H](C)[C@@H](O[C@H]2C[C@@](C)(OC)[C@@H](O)[C@H](C)O2)[C@H](C)[C@@H](O[C@@H]2O[C@H](C)C[C@H](N(C)C)[C@H]2O)[C@](C)(O)C[C@@H](C)C(=O)[C@H](C)[C@@H](O)[C@]1(C)O [ERYTHROMYCIN]
MIC [3]: 4 µg/mL (≈ 5.45 µM)

O=C(N[C@H](CO)[C@H](O)c1ccc([N+](=O)[O-])cc1)C(Cl)Cl [CHLORAMPHENICOL]
MIC [3]: 2 µg/mL (≈ 6.19 µM)

C[C@@H](Cc1ccc(O)c(O)c1)[C@@H](C)Cc1ccc(O)c(O)c1
MIC [4]: 64 µg/mL
MIC [5]: 1020 µg/mL
MIC [6]: 128 µg/mL
MIC [7]: 64 µg/mL
MIC [8]: 32 µg/mL
MIC [9]: 16 µg/mL (≈ 52.9 µM)
MIC [10]: 0.06 µg/mL
MIC [11]: 1020 µg/mL
MIC [12]: 16 µg/mL (≈ 52.9 µM)
MIC [13]: 2 µg/mL
MIC [14]: 0.03 µg/mL
MIC [15]: 16 µg/mL (≈ 52.9 µM)
MIC [16]: 8 µg/mL
MIC [17]: 8 µg/mL
MIC [18]: 0.03 µg/mL
MIC [19]: 64 µg/mL
MIC [20]: 64 µg/mL
MIC [21]: 0.03 µg/mL
MIC [22]: 16 µg/mL (≈ 52.9 µM)
MIC [23]: 1020 µg/mL
MIC [24]: 16 µg/mL (≈ 52.9 µM)
MIC [25]: 4 µg/mL
MIC [26]: 0.06 µg/mL
MIC [27]: 64 µg/mL
MIC [28]: 8 µg/mL
